Source: ChEMBL document CHEMBL3994624, “Antimalarial Pyrido[1,2-a]benzimidazoles: Lead Optimization, Parasite Life Cycle Stage Profile, Mechanistic Evaluation, Killing Kinetics, and in Vivo Oral Efficacy in a Mouse Model” (J Med Chem, 2017)
Converted amounts (≈) assume the structure as drawn. The source made the active and inactive calls. No cut-off for these calls is given here.

Columns and labels:
Plasmodium berghei [1] = experiment: Antimalarial activity against GFP-fused Plasmodium berghei ANKA infected in mouse assessed as protection against parasitemia at 6 mg/kg, po administered once daily for 4 days measured 30 days post infection by light microscopy; assay type: functional, organism-based
Ferriprotoporphyrin IX [2] = experiment: Inhibition of beta hematin formation in ring stage of chloroquine-sensitive Plasmodium falciparum NF54 assessed as increase in free heme level after 36 hrs by UV-vis spectra analysis
Summary of the method: (§1)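 Synchronized ring-stage parasites treated with increasing drug concentrations, then cellular fractionation. Free haem and haemozoin quantified as iron (fg/cell) and compared with untreated control; significance by p-values; parasite survival overlaid.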

Plasmodium berghei [3] = experiment: Antimalarial activity against GFP-fused Plasmodium berghei ANKA infected in mouse assessed as protection against parasitemia at 3 mg/kg, po administered once daily for 4 days measured 30 days post infection by light microscopy; assay type: functional, organism-based
Summary of the method: (§2)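 P. berghei-infected mice, 3 per group. Compound formulated in 90/10 Tween80/ethanol (v/v), diluted 10-fold with water, given orally once daily at 4, 24, 48 and 72 h post-infection. Outcomes: % parasitemia reduction versus untreated control, mean survival days, and cured/infected. Mice with <40% reduction euthanized on day 4.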

Plasmodium berghei [4] = experiment: Antimalarial activity against GFP-fused Plasmodium berghei ANKA infected in mouse assessed as protection against parasitemia at 50 mg/kg, po administered once daily for 4 days measured 30 days post infection by light microscopy; assay type: functional, organism-based; summary of the method: as §2
Ferriprotoporphyrin IX [5] = experiment: Inhibition of beta hematin formation in ring stage of chloroquine-sensitive Plasmodium falciparum NF54 assessed as decrease in haemozoin level after 36 hrs by UV-vis spectra analysis; summary of the method: as §1
Plasmodium berghei [6] = experiment: Antimalarial activity against GFP-fused Plasmodium berghei ANKA infected in mouse assessed as protection against parasitemia at 12.5 mg/kg, po administered once daily for 4 days measured 30 days post infection by light microscopy; assay type: functional, organism-based
Plasmodium berghei [7] = experiment: Antimalarial activity against GFP-fused Plasmodium berghei ANKA infected in mouse assessed as protection against parasitemia at 25 mg/kg, po administered once daily for 4 days measured 30 days post infection by light microscopy; assay type: functional, organism-based
[8] = Selectivity index, ratio of IC50 for CHO cells to IC50 for chloroquine-sensitive Plasmodium falciparum NF54; assay type: toxicity; conditions: hamster, read-out: Ratio IC50
Summary of the method: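 Selectivity index = IC50 CHO / IC50 PfNF54.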

[9] = Kinetic solubility of the compound in FaSSIF at pH 6.5 after 2 hrs by shake flask method; assay type: physicochemical; conditions: read-out: Kinetic_solubility
Ferriprotoporphyrin IX [10] = experiment: Inhibition of beta hematin formation in ring stage of chloroquine-sensitive Plasmodium falciparum NF54 assessed as increase in free heme level at 0.5 to 3 times IC50 after 36 hrs by UV-vis spectra analysis; summary of the method: as §1
Ferriprotoporphyrin IX [11] = experiment: Inhibition of beta hematin formation in water/NP40/DMSO solution after 5 hrs
CHO = experiment: Cytotoxicity against CHO cells after by MTT assay; assay type: cell-based; conditions: Cricetulus griseus
Plasmodium berghei [12] = experiment: Antimalarial activity against GFP-fused Plasmodium berghei ANKA liver stage infected in HuH7 cells pretreated for 1 hr followed by parasite infection at 1 uM after 48 hrs by luciferase reporter gene assay; assay type: functional, cell-based
Plasmodium falciparum [13] = experiment: Anti-plasmodial activity against chloroquine-sensitive Plasmodium falciparum NF54 by [3H]-hypoxanthine incorporation assay; assay type: functional
Summary of the method: (§3)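 P. falciparum asexual blood-stage growth inhibition by [3H]hypoxanthine incorporation; chloroquine and artesunate run as reference drugs in every experiment; IC50 given as mean of ≥2 independent experiments.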

Plasmodium berghei [14] = experiment: Antimalarial activity against GFP-fused Plasmodium berghei ANKA liver stage infected in HuH7 cells pretreated for 1 hr followed by parasite infection after 48 hrs by luciferase reporter gene assay; assay type: functional, cell-based; conditions: Huh-7
Plasmodium falciparum [15] = experiment: Ratio of IC50 for chloroquine-sensitive Plasmodium falciparum NF54 after 24 hrs to IC50 for chloroquine-sensitive Plasmodium falciparum NF54 after 72 hrs; assay type: functional
Ferriprotoporphyrin IX [16] = experiment: Inhibition of beta hematin formation in ring stage of chloroquine-sensitive Plasmodium falciparum NF54 assessed as decrease in haemozoin level at 0.5 to 3 times IC50 after 36 hrs by UV-vis spectra analysis; summary of the method: as §1
Huh-7 = experiment: Cytotoxicity against human HuH7 cells at 1 to 10 uM after 48 hrs by Alamarblue assay; assay type: cell-based; conditions: huh-7, 48 h
Plasmodium falciparum [17] = experiment: Anti-plasmodial activity against multidrug resistant Plasmodium falciparum K1 by [3H]-hypoxanthine incorporation assay; assay type: functional; summary of the method: as §3
[18] = Metabolic stability in Balb/c mouse liver microsomes assessed as compound remaining at 1 uM in presence of NADPH after 30 mins by LC-MS/MS analysis; assay type: ADME, microsome; conditions: read-out: Stability
Summary of the method: (§4)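 Mouse and human liver microsomes; % compound remaining after 30 min.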

Plasmodium berghei [19] = experiment: Antimalarial activity against GFP-fused Plasmodium berghei ANKA infected in mouse assessed as reduction in parasitemia at 10 mg/kg, po administered once daily for 4 days by flow cytometry relative to control; assay type: functional; set-up: scale not given: the % may be the effect or the level left; summary of the method: as §2
[20] = Metabolic stability in human liver microsomes assessed as compound remaining at 1 uM in presence of NADPH after 30 mins by LC-MS/MS analysis; assay type: ADME, microsome; conditions: read-out: Stability; summary of the method: as §4
Mus musculus [21] = experiment: AUC (0 to infinity) in C57/Bl6 mouse at 2.5 mg/kg, iv by LC-MS method; assay type: ADME, organism-based; set-up: dose 2.5 mg/kg, time infinity, route intravenous; conditions: in vivo
Summary of the method: (§5)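 Mice (n=3) given a single intravenous dose of 2.5 mg/kg in dimethylacetamide:polyethylene glycol:propylene glycol/ethanol (4:1) at 1:3:6; 24 h sampling. Parameters were fitted by nonlinear mixed-effects two-compartment model with first-order elimination.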

Plasmodium falciparum [22] = experiment: Ratio of IC50 for chloroquine-sensitive Plasmodium falciparum NF54 early 2/3 stage gametocytes to IC50 for chloroquine-sensitive Plasmodium falciparum NF54 late 4/5 stage gametocytes; assay type: functional
Summary of the method: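 Early (stage II/III) and late (stage IV/V) gametocytes tested in parallel luciferase reporter assays; stage preference = EG IC50/LG IC50.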

Plasmodium berghei [23] = experiment: Antimalarial activity against GFP-fused Plasmodium berghei ANKA infected in mouse assessed as reduction in parasitemia at 30 mg/kg, po administered once daily for 4 days by flow cytometry relative to control; assay type: functional; set-up: scale not given: the % may be the effect or the level left; summary of the method: as §2
Plasmodium berghei [24] = experiment: Antimalarial activity against GFP-fused Plasmodium berghei ANKA infected in mouse assessed as reduction in parasitemia at 50 mg/kg, po administered once daily for 4 days by flow cytometry relative to control; assay type: functional; set-up: scale not given: the % may be the effect or the level left; summary of the method: as §2
Plasmodium berghei [25] = experiment: Antimalarial activity against GFP-fused Plasmodium berghei ANKA infected in mouse assessed as mouse mean survival days at 3 mg/kg, po administered once daily for 4 days; assay type: functional
Summary of the method: (§6)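 P. berghei-infected mice (n=3 per dose) dosed orally once daily on 4 consecutive days at 4, 24, 48 and 72 h after infection; compound in 90/10 Tween80/ethanol (v/v) diluted 10-fold with water. Read-outs were % parasitemia reduction, mean survival time in days and cure; mice with <40% parasitemia reduction euthanized on day 4.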

[26] = Volume of distribution in C57/Bl6 mouse at 2.5 mg/kg, iv by LC-MS method; assay type: ADME, organism-based; conditions: in vivo; summary of the method: as §5
[27] = Oral bioavailability in C57/Bl6 mouse at 10 mg/kg administered via gavage by LC-MS method; assay type: ADME, organism-based; conditions: in vivo
Summary of the method: (§7)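 Mice (n=3) given a single oral dose of 10 mg/kg as a suspension in […] HPMC; plasma sampled over 24 h. Parameters were estimated by nonlinear mixed-effects modelling with a two-compartment disposition model, first-order absorption and elimination.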

Plasmodium berghei [28] = experiment: Antimalarial activity against GFP-fused Plasmodium berghei ANKA infected in mouse assessed as mouse mean survival days at 50 mg/kg, po administered once daily for 4 days; assay type: functional; summary of the method: as §6
Plasmodium berghei [29] = experiment: Antimalarial activity against GFP-fused Plasmodium berghei ANKA infected in mouse assessed as mouse mean survival days at 30 mg/kg, po administered once daily for 4 days; assay type: functional; summary of the method: as §6
Plasmodium berghei [30] = experiment: Antimalarial activity against GFP-fused Plasmodium berghei ANKA infected in mouse assessed as protection against parasitemia at 10 mg/kg, po administered once daily for 4 days measured 30 days post infection by light microscopy; assay type: functional, organism-based; summary of the method: as §2
[31] = Half life in C57/Bl6 mouse at 2.5 mg/kg, iv by LC-MS method; assay type: ADME, organism-based; conditions: in vivo; summary of the method: as §5
[32] = Tmax in C57/Bl6 mouse at 10 mg/kg, po administered via gavage by LC-MS method; assay type: ADME, organism-based; conditions: in vivo; summary of the method: as §7
Plasmodium berghei [33] = experiment: Antimalarial activity against GFP-fused Plasmodium berghei ANKA infected in mouse assessed as reduction in parasitemia at 3 mg/kg, po administered once daily for 4 days by flow cytometry relative to control; assay type: functional; set-up: scale not given: the % may be the effect or the level left; summary of the method: as §2
Plasmodium falciparum [34] = experiment: Anti-plasmodial activity against chloroquine-sensitive Plasmodium falciparum NF54 late 4/5 stage gametocytes assessed as reduction in ATP levels after 24 hrs by BacTiter-Glo reagent based bioluminescence assay; assay type: functional; conditions: NF54, 24 h
[35] = Clearance in C57/Bl6 mouse at 2.5 mg/kg, iv by LC-MS method; assay type: ADME, organism-based; conditions: in vivo; summary of the method: as §5
Plasmodium berghei [36] = experiment: Antimalarial activity against GFP-fused Plasmodium berghei ANKA infected in mouse assessed as protection against parasitemia at 30 mg/kg, po administered once daily for 4 days measured 30 days post infection by light microscopy; assay type: functional, organism-based; summary of the method: as §2
[37] = Cmax in C57/Bl6 mouse at 10 mg/kg, po administered via gavage by LC-MS method; assay type: ADME, organism-based; set-up: dose 10 mg/kg, route oral; conditions: in vivo; summary of the method: as §7
[38] = Half life in C57/Bl6 mouse at 10 mg/kg, po administered via gavage by LC-MS method; assay type: ADME, organism-based; conditions: in vivo; summary of the method: as §7
Mus musculus [39] = experiment: AUC (0 to infinity) in C57/Bl6 mouse at 10 mg/kg, po administered via gavage by LC-MS method; assay type: ADME, organism-based; set-up: dose 10 mg/kg, route oral, time infinity; conditions: in vivo; summary of the method: as §7
Plasmodium berghei [40] = experiment: Antimalarial activity against GFP-fused Plasmodium berghei ANKA infected in mouse assessed as mouse mean survival days at 10 mg/kg, po administered once daily for 4 days; assay type: functional; summary of the method: as §6

CCNCCNc1cc(-c2ccc(C(F)(F)F)cc2)c(C#N)c2nc3ccccc3n12
Activity (Plasmodium berghei [1]): inactive | inhibition (Ferriprotoporphyrin IX [2]): Dose-dependent effect | Activity (Plasmodium berghei [3]): inactive | Activity (Plasmodium berghei [4]): inactive | inhibition (Ferriprotoporphyrin IX [5]): Dose-dependent effect | Activity (Plasmodium berghei [6]): inactive | Activity (Plasmodium berghei [7]): inactive

N#Cc1c(-c2ccc(C(F)(F)F)cc2)c(F)c(NCCN2CCC(O)C2)n2c1nc1ccccc12 (configuration not stated)
selectivity ratio [8]: 1080 | solubility kinetic at 2 h [9]: 80 µM (≈ 38.7 µg/mL) | inhibition (Ferriprotoporphyrin IX [10]): inactive | IC50 (Ferriprotoporphyrin IX [11]): 120 µM | IC50 (CHO): 206 µM | Activity (Plasmodium berghei [12]): Active | IC50 (Plasmodium falciparum [13]): 190 nM | IC50 (Plasmodium berghei [14]): 1420 nM | Ratio IC50 (Plasmodium falciparum [15]): 22 | inhibition (Ferriprotoporphyrin IX [16]): inactive | Activity (Huh-7): Non-Toxic | IC50 (Plasmodium falciparum [17]): 170 nM | remaining at 0.5 h, 1 µM [18]: 37%

CCNCCNc1cc(-c2ccc(C(F)(F)F)cc2)c(C#N)c2nc3cc(Cl)c(Cl)cc3n12
Activity (Plasmodium berghei [19]): 99.6% | selectivity ratio [8]: 188 | remaining at 0.5 h, 1 µM [20]: 95% | Activity (Plasmodium berghei [3]): inactive | solubility kinetic at 2 h [9]: 10 µM (≈ 4.92 µg/mL) | AUC (Mus musculus [21]): 256 µM·min | Ratio IC50 (Plasmodium falciparum [22]): 1.2 | Activity (Plasmodium berghei [23]): 99.7% | Activity (Plasmodium berghei [24]): 98% | MSD (Plasmodium berghei [25]): 17 days | Vd [26]: 26 L/kg | bioavailability [27]: < 15% | IC50 (CHO): 3.39 µM | MSD (Plasmodium berghei [28]): 30 days | Activity (Plasmodium berghei [4]): Active | MSD (Plasmodium berghei [29]): 30 days | Activity (Plasmodium berghei [30]): inactive | half-life [31]: 900 min | IC50 (Plasmodium falciparum [13]): 20 nM | Tmax [32]: 10 h | Ratio IC50 (Plasmodium falciparum [15]): 1.5 - 2 | Activity (Plasmodium berghei [33]): 99.5% | IC50 (Plasmodium falciparum [34]): 720 nM | Activity (Huh-7): Non-Toxic | clearance [35]: 21 mL/min/kg | Activity (Plasmodium berghei [36]): Active | IC50 (Plasmodium falciparum [17]): 20 nM | Cmax [37]: 70 nM | half-life [38]: 900 min | AUC (Mus musculus [39]): 158 µM·min | MSD (Plasmodium berghei [40]): 18 days | remaining at 0.5 h, 1 µM [18]: 81%
